ChEMBL document CHEMBL4513216, “Probing the Open Global Health Chemical Diversity Library for Multistage-Active Starting Points for Next-Generation Antimalarials” (ACS Infect Dis, 2020)

Assay: Toxicity liver stage against HepG2, at 10uM
Assay type: cell-based
Parameters: test concentration 10 uM, cell line HepG2-A16-CD81EGFP
Details: human, HepG2-A16-CD81EGFP cells; read-out: INHIBITION
Summary of the method: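 Uninfected HepG2-A16-CD81EGFP cells, 3 × 10^3 per well, 1536-well, plated on prespotted compound at 10 μM final, parasite-free screening media added to match infected plates; puromycin 10 μM positive, DMSO 0.5% negative; run in parallel with 48 h PbLuc assay at 37 °C, 5% CO2; viability by CellTiter-Glo luminescence, normalized to controls.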
Molecule `CCOC(C)c1nc(CN2CCNCC2)cs1` (stereo unspecified) has a cytotoxicity at 10 µM of -13.3%.
With `O=C(Nc1nncs1)NC1CCOc2ccccc21` (stereo unspecified) the cytotoxicity at 10 µM was -10.4%.
`COCCN1C(=O)C[C@@H]2[C@H]1CCN2C(=O)COc1ccccc1` gave a cytotoxicity at 10 µM of -0.902%.
In the case of `CCN(Cc1nccs1)Cc1cc(Cl)ccc1OC`, the cytotoxicity at 10 µM is reported as -1.06%.
Molecule `CCCn1nc(C)c2c1NC(=O)CC2c1ccc(CN2CCCC2)s1` (stereo unspecified) has a cytotoxicity at 10 µM of 0.355%.
Work on `c1ccc(CCCN2CCN(CCn3cncn3)CC2)cc1` yielded a cytotoxicity at 10 µM of -11.3%.
`COc1cccc(CNC(=O)N2CCN3CCNC(=O)C3C2)c1` (stereo unspecified) gave a cytotoxicity at 10 µM of 2.62%.
`COc1ccc([C@@H](C)n2ccnc2-c2cc3n(n2)CCCNC3)cc1` gave a cytotoxicity at 10 µM of -8.48%.
For `CN(CCc1ccccn1)C(=O)CCC1CCCN(S(C)(=O)=O)C1` (stereo unspecified), the cytotoxicity at 10 µM was 4.77%.
For `CS(=O)(=O)NCC1CCN(Cc2cc3ccccc3[nH]c2=O)C1` (stereo unspecified), the cytotoxicity at 10 µM was -6.92%.
Molecule `COc1ccc(C(CC(=O)NCc2n[nH]c(N)n2)c2ccccc2)cc1` (stereo unspecified) has a cytotoxicity at 10 µM of 7.66%.
In the case of `CC(=O)N[C@@H]1C[C@H](Cc2ccccc2)O[C@H](c2ccc(C(=O)O)cc2)C1`, the cytotoxicity at 10 µM is reported as 2.76%.
Molecule `CC(=O)N1CCCC(C(=O)N2Cc3nc(C)n(C)c(=O)c3C2)C1` (stereo unspecified) has a cytotoxicity at 10 µM of -3.65%.
In the case of `COc1cccc(O)c1CN1CCCC(Nc2cccc(F)c2)C1` (stereo unspecified), the cytotoxicity at 10 µM is reported as -4.47%.
With `O=C(CCN1CCOC(C(F)(F)F)C1)NCc1cccc(Cl)c1` (stereo unspecified) the cytotoxicity at 10 µM was 2.04%.
In the case of `Cn1ncc2c(NCC3CCS(=O)(=O)C3)nc(-c3ccncc3)nc21` (stereo unspecified), the cytotoxicity at 10 µM is reported as -3.91%.
`COCCN(Cc1ccccn1)Cc1sccc1C` gave a cytotoxicity at 10 µM of -3.6%.
`Cc1cccc(C(C(=O)NCc2nc(-c3cccnc3)no2)N(C)C)c1` (stereo unspecified) showed a cytotoxicity at 10 µM of 6.45%.
For `Cn1ccc(C2CCCCN2C(=O)c2cccc(Cn3cccn3)c2)n1` (stereo unspecified), the cytotoxicity at 10 µM was 8.04%.
Molecule `CCn1cc(CN2CCC(c3nnc(CN(C)C)n3CC)CC2)cn1` has a cytotoxicity at 10 µM of -22.3%.
Work on `CN1CCCN(C(=O)c2ccc3c(c2)nc(N2CCOCC2)n3C)CC1` yielded a cytotoxicity at 10 µM of -11.9%.
For `CCNC(=O)[C@@H]1C[C@H](NC(=O)c2cncnc2C)CN1CCCSC`, the cytotoxicity at 10 µM was -11.7%.
In the case of `COc1cccc(OCC2CCCN(C3CCN(C(C)=O)CC3)C2)c1` (stereo unspecified), the cytotoxicity at 10 µM is reported as -18.3%.
For `CS(=O)(=O)CCC(=O)N1CCC2(CCCN(C3CCOCC3)C2=O)C1` (stereo unspecified), the cytotoxicity at 10 µM was -7.64%.
`O=C(c1ccc(C2CCCO2)s1)N1CCS(=O)(=O)CC1` (stereo unspecified) gave a cytotoxicity at 10 µM of -14.8%.
`Cn1ccnc1CN1CCN(Cc2ccc(C#N)cc2F)CC1` gave a cytotoxicity at 10 µM of -13.2%.
`COc1c(CNC2CCCOc3ccccc32)c(C(C)C)nn1C` (stereo unspecified) gave a cytotoxicity at 10 µM of -3.48%.
Molecule `O=C(c1nn(-c2ccccc2F)cc1O)N1CCCCC1` has a cytotoxicity at 10 µM of 3.36%.
In the case of `NC(=O)NCCC(=O)NCc1nn(-c2ccccc2)c2c1CCC2`, the cytotoxicity at 10 µM is reported as -9.83%.
In the case of `CC(Cn1ccnc1)NC(=O)NCc1ccccn1` (stereo unspecified), the cytotoxicity at 10 µM is reported as -6.66%.
Molecule `Cc1cnn(CCNCc2csc(-c3ccc(C)o3)n2)c1` has a cytotoxicity at 10 µM of -1.64%.
`COC(=O)CN1CCC(C(=O)c2cc(F)ccc2F)CC1` gave a cytotoxicity at 10 µM of -6.52%.
`CCc1nc(C2CCCN2CC(=O)N2CCCc3ccccc32)no1` (stereo unspecified) gave a cytotoxicity at 10 µM of -25.2%.
In the case of `CCOc1ccccc1OC1CCN(C(=O)c2csnn2)CC1`, the cytotoxicity at 10 µM is reported as -5.5%.
Molecule `O=C(Cc1ccc2c(c1)CCO2)N1CCN(c2ccncc2)CC1` has a cytotoxicity at 10 µM of -4.8%.
Molecule `CN(Cc1ccsc1)C(=O)Nc1ccc(N2CCCC2)nc1` has a cytotoxicity at 10 µM of -10.5%.
`COc1ccc(CC(=O)N2CCCC(n3nc(C)cc3C)C2)cc1` (stereo unspecified) gave a cytotoxicity at 10 µM of 0.471%.
With `Cc1cc(C(=O)NCc2ccc(N3CCCC(C(N)=O)C3)cc2)on1` (stereo unspecified) the cytotoxicity at 10 µM was -9.56%.
Molecule `Cc1nn(C)c(N(C)C)c1CNCc1ccccc1CO` has a cytotoxicity at 10 µM of -8.84%.
`Cc1nc(C2CCCN(C(=O)c3cccc4c3OCCO4)C2)no1` (stereo unspecified) gave a cytotoxicity at 10 µM of -8.93%.
Molecule `O=C(CCN1CCCN(c2nccs2)CC1)Nc1ccccc1` has a cytotoxicity at 10 µM of 10.5%.
`Cc1cc(NC(=O)N(CC2CCOC2)C2CC2)no1` (stereo unspecified) showed a cytotoxicity at 10 µM of -0.457%.
`Cc1ccc(NC2CCN(C(=O)Cc3csc(C)n3)CC2)nn1` showed a cytotoxicity at 10 µM of -6.51%.
`NS(=O)(=O)Cc1ccc(CNC(=O)NCC2CCOC2)cc1` (stereo unspecified) gave a cytotoxicity at 10 µM of 1.18%.
For `Cc1ccccc1OC1CCN(CC(=O)Nc2ccn(C)n2)CC1`, the cytotoxicity at 10 µM was -3.34%.
`CCOC[C@H]1CC[C@H]2[C@H](CCN2Cc2c(C)noc2C)O1` showed a cytotoxicity at 10 µM of 3.23%.
With `Fc1ccc(CN2CCO[C@H]3[C@H](OCCN4CCCC4)CC[C@@H]32)cc1` the cytotoxicity at 10 µM was 2.17%.
For `CS(=O)(=O)NCc1cnc2n1CCN(Cc1cccnc1)CC2`, the cytotoxicity at 10 µM was 5.66%.
Molecule `N#Cc1ccccc1N1CC2(CCCCN2CC2CC2)CC1=O` (stereo unspecified) has a cytotoxicity at 10 µM of 10.7%.
Molecule `COc1c(CNCCNC(=O)c2ccccc2)c(C)nn1C` has a cytotoxicity at 10 µM of -4.74%.
Molecule `Cc1cccc(NC(=O)N2CCCn3cnc(CN4CCCC4)c3C2)c1` has a cytotoxicity at 10 µM of -12.2%.
For `Cn1cc(C(=O)N[C@@H]2CN(Cc3cccs3)[C@@H]3CCCO[C@@H]32)cn1`, the cytotoxicity at 10 µM was -13.4%.
In the case of `Cc1ccc(CN2CCOC3(COCCN(S(C)(=O)=O)C3)C2)o1` (stereo unspecified), the cytotoxicity at 10 µM is reported as 11.7%.
`O=C1COC2(CCN(S(=O)(=O)C3CC3)CC2)CN1c1cccnc1` gave a cytotoxicity at 10 µM of -1.69%.
Molecule `CSc1ncccc1C(=O)N1C[C@@H]2CC[C@H]1CN(c1ncccn1)C2` has a cytotoxicity at 10 µM of -4.03%.
Work on `CCN1CCc2c(sc3c2C(=O)NC(C=Cc2ccccc2)N3)C1` (stereo unspecified) yielded a cytotoxicity at 10 µM of 4.73%.
